From ChEMBL document CHEMBL2163282, “Discovery and characterization of AZD9272 and AZD6538-Two novel mGluR5 negative allosteric modulators selected for clinical development” (Bioorg Med Chem Lett, 2012)
pIC50: −log10 of the molar value. Values after ≈ are worked out from the molar mass of the structure shown. Active and inactive are the calls of the source. The calls are words filed in the database; no cut-off is given here.

What was measured:
[1] = target: T1, Metabotropic glutamate receptor 5 (Homo sapiens, UniProt P41594); test: Negative allosteric modulation of human recombinant mGluR5 expressed in HEK293 cells expressing GLAST assessed as inhibition of DHPG-induced intracellular Ca2+ level after 30 mins by FLIPR assay
[2] = Terminal half life in Sprague-Dawley rat at 3 umol/kg, iv; type: ADME, organism-based; conditions: in vivo, read-out: beta t1/2 (converted)
Procedure, shortened: (§1)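 Male rats (n = 3) received a single intravenous dose of 3 µmol/kg. Vehicle was 40% w/w dimethylacetamide/40% w/w PEG 400/20% w/w water. Plasma drug was measured after liquid–liquid extraction by reversed-phase LC with APCI or ESI tandem MS.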

[3] = Clearance in Sprague-Dawley rat at 3 umol/kg, iv; type: ADME, organism-based; conditions: in vivo; procedure, shortened: as §1
[4] = Tmax in Sprague-Dawley rat at 3 umol/kg, po; type: ADME, organism-based; conditions: in vivo
Procedure, shortened: (§2)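 Male rats (n = 3) received a single oral dose of 3 µmol/kg. Vehicle was Polyvidon K30 1.7 mg/ml, sodium lauryl sulphate 0.34 mg/ml and glycerin 25.0 mg/ml in water. Plasma levels were measured by liquid–liquid extraction and reversed-phase LC-MS/MS (APCI or ESI).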

[5] = Oral bioavailability in Sprague-Dawley rat at 3 umol/kg; type: ADME, organism-based; conditions: in vivo; procedure, shortened: as §2
[6] = Plasma protein binding in Sprague-Dawley rat after 6 hrs by equilibrium dialysis method; type: ADME, cell-free; conditions: read-out: PPB (converted)
[7] = Ratio of drug level in brain to plasma of Sprague-Dawley rat at 3 umol/kg, po; type: ADME; conditions: read-out: BPR
Procedure, shortened: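 Rats were given an oral dose of 3 µmol/kg. Total brain exposure was compared with plasma exposure to give a brain-to-plasma ratio.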

[8] = target: Metabotropic glutamate receptor 8 (Homo sapiens) (UniProt O00222); test: Positive allosteric modulation of mGluR8 assessed as effect on intracellular Ca2+ level up to 30 uM by cell based FLIPR assay; type: functional
Metabotropic glutamate receptor 8 (Homo sapiens), sequence (O00222 whole entry): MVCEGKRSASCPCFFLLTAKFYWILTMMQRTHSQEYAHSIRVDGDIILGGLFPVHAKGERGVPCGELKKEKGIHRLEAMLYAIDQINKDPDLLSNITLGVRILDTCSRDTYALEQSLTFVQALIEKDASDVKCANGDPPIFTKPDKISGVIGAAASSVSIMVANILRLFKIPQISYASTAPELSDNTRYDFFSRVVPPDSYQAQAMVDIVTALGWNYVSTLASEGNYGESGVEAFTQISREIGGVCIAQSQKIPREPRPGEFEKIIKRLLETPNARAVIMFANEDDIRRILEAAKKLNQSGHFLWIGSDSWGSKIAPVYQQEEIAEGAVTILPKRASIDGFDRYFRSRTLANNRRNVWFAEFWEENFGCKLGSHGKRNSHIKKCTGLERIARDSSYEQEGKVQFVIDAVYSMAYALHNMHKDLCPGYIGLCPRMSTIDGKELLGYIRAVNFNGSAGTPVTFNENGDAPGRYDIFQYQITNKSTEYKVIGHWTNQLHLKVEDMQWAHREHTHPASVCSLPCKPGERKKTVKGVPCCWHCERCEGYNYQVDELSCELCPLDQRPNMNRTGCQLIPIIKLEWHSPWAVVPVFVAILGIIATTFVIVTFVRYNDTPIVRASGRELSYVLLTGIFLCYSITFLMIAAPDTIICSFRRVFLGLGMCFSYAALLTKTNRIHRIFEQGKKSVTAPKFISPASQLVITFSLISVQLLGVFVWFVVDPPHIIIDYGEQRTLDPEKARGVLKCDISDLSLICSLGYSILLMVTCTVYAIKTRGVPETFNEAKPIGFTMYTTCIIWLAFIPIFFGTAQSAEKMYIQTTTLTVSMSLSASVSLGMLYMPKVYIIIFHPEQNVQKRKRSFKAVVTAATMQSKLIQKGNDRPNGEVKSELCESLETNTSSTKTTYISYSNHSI
Procedure, shortened: (§3)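 Each of the seven other mGluR subtypes was tested at concentrations up to 30 µM. Agonist, antagonist and positive allosteric modulator modes were each assessed. Read-out was the change in intracellular Ca2+ on FLIPR.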

[9] = target: Metabotropic glutamate receptor 7 (Homo sapiens) (UniProt Q14831); test: Positive allosteric modulation of mGluR7 assessed as effect on intracellular Ca2+ level up to 30 uM by cell based FLIPR assay; type: functional; procedure, shortened: as §3
Metabotropic glutamate receptor 7 (Homo sapiens), sequence (Q14831 whole entry): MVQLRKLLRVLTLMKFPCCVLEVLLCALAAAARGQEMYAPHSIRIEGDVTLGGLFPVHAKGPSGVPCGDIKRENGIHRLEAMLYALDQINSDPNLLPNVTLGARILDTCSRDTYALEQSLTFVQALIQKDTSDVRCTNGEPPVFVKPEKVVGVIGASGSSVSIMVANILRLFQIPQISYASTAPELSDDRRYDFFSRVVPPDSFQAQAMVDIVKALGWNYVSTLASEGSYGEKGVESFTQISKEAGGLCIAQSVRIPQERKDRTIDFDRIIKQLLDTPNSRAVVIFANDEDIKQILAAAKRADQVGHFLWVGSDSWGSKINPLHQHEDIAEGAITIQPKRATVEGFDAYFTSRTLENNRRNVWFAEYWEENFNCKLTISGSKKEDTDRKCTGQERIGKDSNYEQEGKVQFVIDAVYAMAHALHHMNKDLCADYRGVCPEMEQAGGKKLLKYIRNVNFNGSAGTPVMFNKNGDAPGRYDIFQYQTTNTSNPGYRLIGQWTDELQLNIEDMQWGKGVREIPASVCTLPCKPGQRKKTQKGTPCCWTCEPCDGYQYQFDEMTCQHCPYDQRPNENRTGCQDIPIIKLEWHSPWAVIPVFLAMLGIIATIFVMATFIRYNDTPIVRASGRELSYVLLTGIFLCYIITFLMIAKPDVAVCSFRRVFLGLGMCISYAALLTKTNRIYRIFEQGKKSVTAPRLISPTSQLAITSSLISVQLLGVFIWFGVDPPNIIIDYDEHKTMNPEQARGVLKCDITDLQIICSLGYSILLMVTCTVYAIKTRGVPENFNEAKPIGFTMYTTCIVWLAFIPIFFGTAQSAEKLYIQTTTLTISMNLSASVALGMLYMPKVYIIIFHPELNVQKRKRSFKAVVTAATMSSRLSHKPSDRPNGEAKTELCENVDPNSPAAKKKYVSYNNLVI

[10] = target: Metabotropic glutamate receptor 6 (Homo sapiens) (UniProt O15303); test: Positive allosteric modulation of mGluR6 assessed as effect on intracellular Ca2+ level up to 30 uM by cell based FLIPR assay; type: functional; procedure, shortened: as §3
Metabotropic glutamate receptor 6 (Homo sapiens), sequence (O15303 whole entry): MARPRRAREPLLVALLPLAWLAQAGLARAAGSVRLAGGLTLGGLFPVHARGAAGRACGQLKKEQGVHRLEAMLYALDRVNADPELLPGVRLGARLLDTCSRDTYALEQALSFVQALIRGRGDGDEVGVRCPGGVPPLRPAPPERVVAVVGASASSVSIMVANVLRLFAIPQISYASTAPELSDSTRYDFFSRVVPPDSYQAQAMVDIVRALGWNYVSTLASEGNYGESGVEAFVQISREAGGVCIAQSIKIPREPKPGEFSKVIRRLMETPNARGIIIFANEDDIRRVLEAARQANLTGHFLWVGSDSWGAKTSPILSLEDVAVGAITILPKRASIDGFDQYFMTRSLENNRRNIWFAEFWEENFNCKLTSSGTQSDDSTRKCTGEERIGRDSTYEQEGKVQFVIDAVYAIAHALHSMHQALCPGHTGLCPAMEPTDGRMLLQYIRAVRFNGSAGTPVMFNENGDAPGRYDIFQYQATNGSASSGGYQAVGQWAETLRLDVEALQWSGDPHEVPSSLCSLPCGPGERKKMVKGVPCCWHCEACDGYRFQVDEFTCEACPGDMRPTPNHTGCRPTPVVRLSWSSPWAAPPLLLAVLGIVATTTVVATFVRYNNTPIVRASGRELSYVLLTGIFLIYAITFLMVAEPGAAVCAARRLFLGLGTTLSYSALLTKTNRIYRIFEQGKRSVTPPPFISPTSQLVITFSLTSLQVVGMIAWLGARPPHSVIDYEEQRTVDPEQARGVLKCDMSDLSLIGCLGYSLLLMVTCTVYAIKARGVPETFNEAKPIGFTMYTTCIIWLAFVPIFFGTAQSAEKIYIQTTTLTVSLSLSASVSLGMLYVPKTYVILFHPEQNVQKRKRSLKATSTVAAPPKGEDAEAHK

[11] = target: Metabotropic glutamate receptor 4 (Homo sapiens) (UniProt Q14833); test: Positive allosteric modulation of mGluR4 assessed as effect on intracellular Ca2+ level up to 30 uM by cell based FLIPR assay; type: functional; procedure, shortened: as §3
Metabotropic glutamate receptor 4 (Homo sapiens), sequence (Q14833 whole entry): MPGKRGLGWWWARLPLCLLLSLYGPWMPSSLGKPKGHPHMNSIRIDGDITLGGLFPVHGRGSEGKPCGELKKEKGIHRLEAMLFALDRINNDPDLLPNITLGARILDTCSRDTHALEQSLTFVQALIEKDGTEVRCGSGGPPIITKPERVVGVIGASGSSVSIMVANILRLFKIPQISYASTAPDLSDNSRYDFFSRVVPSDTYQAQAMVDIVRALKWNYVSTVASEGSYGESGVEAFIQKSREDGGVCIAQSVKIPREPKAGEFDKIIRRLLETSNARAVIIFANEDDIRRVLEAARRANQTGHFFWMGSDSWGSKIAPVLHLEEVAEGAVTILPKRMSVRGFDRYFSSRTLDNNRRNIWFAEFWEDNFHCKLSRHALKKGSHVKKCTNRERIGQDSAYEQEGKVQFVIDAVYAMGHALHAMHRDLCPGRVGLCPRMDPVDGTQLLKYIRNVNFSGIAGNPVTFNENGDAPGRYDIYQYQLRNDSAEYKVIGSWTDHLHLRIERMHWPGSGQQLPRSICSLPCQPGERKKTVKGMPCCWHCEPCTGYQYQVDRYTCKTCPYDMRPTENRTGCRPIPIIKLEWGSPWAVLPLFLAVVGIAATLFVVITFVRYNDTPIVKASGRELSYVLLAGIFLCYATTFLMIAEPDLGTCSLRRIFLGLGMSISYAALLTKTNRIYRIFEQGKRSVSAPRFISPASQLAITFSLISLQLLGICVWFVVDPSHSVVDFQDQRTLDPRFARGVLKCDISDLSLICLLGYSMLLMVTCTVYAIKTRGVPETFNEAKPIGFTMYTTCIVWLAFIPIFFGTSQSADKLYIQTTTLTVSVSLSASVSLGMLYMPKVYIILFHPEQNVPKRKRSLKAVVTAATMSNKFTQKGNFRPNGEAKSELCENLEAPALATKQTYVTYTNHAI

[12] = target: Metabotropic glutamate receptor 2 (Homo sapiens) (UniProt Q14416); test: Positive allosteric modulation of mGluR2 assessed as effect on intracellular Ca2+ level up to 30 uM by cell based FLIPR assay; type: functional; procedure, shortened: as §3
Metabotropic glutamate receptor 2 (Homo sapiens), sequence (Q14416 19-872 limits assumed): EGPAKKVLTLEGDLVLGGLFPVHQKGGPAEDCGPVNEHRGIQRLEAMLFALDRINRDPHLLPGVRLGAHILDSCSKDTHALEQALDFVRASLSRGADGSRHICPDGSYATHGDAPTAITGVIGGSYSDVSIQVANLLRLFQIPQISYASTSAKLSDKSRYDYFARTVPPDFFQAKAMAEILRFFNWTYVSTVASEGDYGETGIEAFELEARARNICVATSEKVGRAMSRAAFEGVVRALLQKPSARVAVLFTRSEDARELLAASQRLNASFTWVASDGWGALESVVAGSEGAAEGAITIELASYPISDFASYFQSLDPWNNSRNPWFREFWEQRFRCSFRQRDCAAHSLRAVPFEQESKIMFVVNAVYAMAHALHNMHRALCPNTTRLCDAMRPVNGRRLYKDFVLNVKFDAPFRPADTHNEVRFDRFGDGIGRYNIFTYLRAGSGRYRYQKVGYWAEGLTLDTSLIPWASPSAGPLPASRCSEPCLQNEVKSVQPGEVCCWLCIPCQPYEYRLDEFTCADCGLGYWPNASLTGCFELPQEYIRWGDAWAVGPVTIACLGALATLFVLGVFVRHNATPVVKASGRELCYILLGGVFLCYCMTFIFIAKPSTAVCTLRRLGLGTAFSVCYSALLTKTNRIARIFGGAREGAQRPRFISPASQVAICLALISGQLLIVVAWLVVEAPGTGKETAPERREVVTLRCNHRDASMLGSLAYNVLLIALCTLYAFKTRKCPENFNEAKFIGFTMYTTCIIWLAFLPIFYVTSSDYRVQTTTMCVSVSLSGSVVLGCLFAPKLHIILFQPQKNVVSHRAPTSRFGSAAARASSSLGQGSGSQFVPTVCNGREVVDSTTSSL

[13] = target: Metabotropic glutamate receptor 1 (Homo sapiens) (UniProt Q13255); test: Positive allosteric modulation of mGluR1 assessed as effect on intracellular Ca2+ level up to 30 uM by cell based FLIPR assay; type: functional; procedure, shortened: as §3
[14] = target: Metabotropic glutamate receptor 8 (Homo sapiens) (UniProt O00222); test: Antagonist activity at mGluR8 assessed as effect on intracellular Ca2+ level up to 30 uM by cell based FLIPR assay; type: functional; procedure, shortened: as §3
[15] = target: Metabotropic glutamate receptor 7 (Homo sapiens) (UniProt Q14831); test: Antagonist activity at mGluR7 assessed as effect on intracellular Ca2+ level up to 30 uM by cell based FLIPR assay; type: functional; procedure, shortened: as §3
[16] = target: Metabotropic glutamate receptor 6 (Homo sapiens) (UniProt O15303); test: Antagonist activity at mGluR6 assessed as effect on intracellular Ca2+ level up to 30 uM by cell based FLIPR assay; type: functional; procedure, shortened: as §3
[17] = target: Metabotropic glutamate receptor 2 (Homo sapiens) (UniProt Q14416); test: Antagonist activity at mGluR2 assessed as effect on intracellular Ca2+ level up to 30 uM by cell based FLIPR assay; type: functional; procedure, shortened: as §3
[18] = target: Metabotropic glutamate receptor 1 (Homo sapiens) (UniProt Q13255); test: Antagonist activity at mGluR1 assessed as effect on intracellular Ca2+ level up to 30 uM by cell based FLIPR assay; type: functional; procedure, shortened: as §3
[19] = target: Metabotropic glutamate receptor 8 (Homo sapiens) (UniProt O00222); test: Agonist activity at mGluR8 assessed as effect on intracellular Ca2+ level up to 30 uM by cell based FLIPR assay; type: functional; procedure, shortened: as §3
[20] = target: Metabotropic glutamate receptor 7 (Homo sapiens) (UniProt Q14831); test: Agonist activity at mGluR7 assessed as effect on intracellular Ca2+ level up to 30 uM by cell based FLIPR assay; type: functional; procedure, shortened: as §3
[21] = target: Metabotropic glutamate receptor 4 (Homo sapiens) (UniProt Q14833); test: Agonist activity at mGluR4 assessed as effect on intracellular Ca2+ level up to 30 uM by cell based FLIPR assay; type: functional; procedure, shortened: as §3
[22] = target: Metabotropic glutamate receptor 3 (Homo sapiens) (UniProt Q14832); test: Agonist activity at mGluR3 assessed as effect on intracellular Ca2+ level up to 30 uM by cell based FLIPR assay; type: functional; procedure, shortened: as §3
[23] = target: Metabotropic glutamate receptor 1 (Homo sapiens) (UniProt Q13255); test: Agonist activity at mGluR1 assessed as effect on intracellular Ca2+ level up to 30 uM by cell based FLIPR assay; type: functional; procedure, shortened: as §3
[24] = Volume of distribution at steady state in Sprague-Dawley rat at 3 umol/kg, iv; type: ADME, organism-based; conditions: in vivo, read-out: Vdss; procedure, shortened: as §1
[25] = Cmax in Sprague-Dawley rat at 3 umol/kg, po; type: ADME, organism-based; parameters: dose 3 umol/kg, route oral; conditions: in vivo; procedure, shortened: as §2
[26] = Equilibrium solubility of the compound […]; type: physicochemical
Procedure, shortened: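 Solubility was measured by a dried-DMSO rapid-throughput method.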

[27] = Intrinsic clearance in rat liver microsomes; type: ADME, Microsome; conditions: read-out: CLH
Procedure, shortened: (§4)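 Intrinsic clearance was determined in human or rat microsomes and expressed per min per mg protein.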

[28] = Intrinsic clearance in human liver microsomes; type: ADME, Microsome; conditions: read-out: CLH; procedure, shortened: as §4
[29] = target: T1, Metabotropic glutamate receptor 5; test: Negative allosteric modulation of human recombinant mGluR5 expressed in HEK293 cells expressing GLAST assessed as inhibition of glutamate-stimulated IP accumulation incubated for 10 mins prior to glutamate challenge measured 30 mins post glutamate challenge by scintillation counter in presence of [3H]myo-inositol; type: functional, cell-based
[30] = target: Metabotropic glutamate receptor 5 (Rattus norvegicus) (UniProt P31424); test: Negative allosteric modulation of rat recombinant mGluR5 expressed in HEK293 cells expressing GLAST assessed as inhibition of DHPG-induced intracellular Ca2+ level at 0.001 to 3 uM after 30 mins by FLIPR assay; type: functional, cell-based
[31] = target: T1, Metabotropic glutamate receptor 5; test: Negative allosteric modulation of human recombinant mGluR5 expressed in HEK293 cells expressing GLAST assessed as inhibition of DHPG-induced intracellular Ca2+ level at 0.001 to 3 uM after 30 mins by FLIPR assay; type: functional, cell-based
[32] = target: T1, Metabotropic glutamate receptor 5; test: Noncompetitive inhibition of human mGluR5 expressed in HEK cells assessed as inhibition of DHPG-induced intracellular Ca2+ level at 10 to 300 nM after 30 mins by FLIPR assay; type: functional, cell-based; conditions: HEK293
Procedure, shortened: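 Human mGluR5-GHEK cells on FLIPR: DHPG concentration–response curves run at increasing modulator concentrations, intracellular Ca2+ read-out; shifts in DHPG potency and maximal response evaluated for non-competitive interaction.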

[33] = target: T1, Metabotropic glutamate receptor 5; test: Negative allosteric modulation of human recombinant mGluR5 expressed in HEK293 cells expressing GLAST assessed as inhibition of DHPG-induced intracellular Ca2+ level after 30 mins by FLIPR assay

Row | SMILES | pIC50 [1] | half-life [2] [h] | clearance [3] [mL/min/kg] | Tmax [4] [h] | bioavailability [5] [%] | fraction unbound at 6 h [6] | Kp [7] | Activity [8] [%] | Activity [9] [%] | Activity [10] [%] | Activity [11] [%] | Activity [12] [%] | Activity [13] [%] | inhibition [14] [%] | inhibition [15] [%] | inhibition [16] [%] | inhibition [17] [%] | inhibition [18] [%] | Activity [19] [%] | Activity [20] [%] | other results
1 | N#Cc1cc(F)cc(-c2nc(-c3ccc(F)cn3)no2)c1 | 8.12 | 2.5 | 5.17 | 4 | 56 | 0.2 | 1 | < 50 | < 50 | < 50 | < 50 | < 50 | < 50 | < 50 | < 50 | < 50 | < 50 | < 50 | < 50 | < 50 | Activity [21]: < 50%; Activity [22]: < 50%; Activity [23]: < 50%; Vd [24]: 1.6 L/kg; Cmax [25]: 460 nM; solubility [26]: 4.2 µM (≈ 1.19 µg/mL); microsomal CLint [27]: 10 µL/min/mg; microsomal CLint [28]: 13.5 µL/min/mg; pIC50 [29]: 7.59; inhibition [29]: Dose-dependent effect; inhibition [30]: 100%; inhibition [31]: 100%; inhibition [32]: Active; inhibition [33]: Dose-dependent effect
2 | N#Cc1ccc(-c2noc(-c3cc(F)cc(C#N)c3)n2)nc1 | 7.87 | 5.6 | 4 | 3 | 46 | 0.23 | 1 | < 50 | < 50 | < 50 | < 50 | < 50 | < 50 | < 50 | < 50 | < 50 | < 50 | < 50 | < 50 | < 50 | Activity [21]: < 50%; Activity [22]: < 50%; Activity [23]: < 50%; Vd [24]: 2 L/kg; Cmax [25]: 500 nM; solubility [26]: 16.1 µM (≈ 4.69 µg/mL); microsomal CLint [27]: 6 µL/min/mg; microsomal CLint [28]: 3 µL/min/mg; pIC50 [29]: 7.29; inhibition [29]: Dose-dependent effect; inhibition [30]: 100%; inhibition [31]: 100%; inhibition [32]: Active; inhibition [33]: Dose-dependent effect
